From ChEMBL document CHEMBL1821556, “Structure-activity relationships of antitubercular nitroimidazoles. 3. Exploration of the linker and lipophilic tail of ((s)-2-nitro-6,7-dihydro-5H-imidazo[2,1-b][1,3]oxazin-6-yl)-(4-trifluoromethoxybenzyl)amine (6-amino PA-824)” (J Med Chem, 2011)

Legend:
[1] = substrate: CC(=O)N(Cc1ccc(OC(F)(F)F)cc1)[C@@H]1COc2nc([N+](=O)[O-])cn2C1; assay: (§1) Ratio of Kcat to Km for Mycobacterium tuberculosis deazaflavin-dependent nitroreductase
Procedure, shortened: (§2)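 Each compound was tested as a substrate of Mtb deazaflavin-dependent nitroreductase (Ddn). kcat/KM was derived from the kinetics of reduced F420 reoxidation. Assays were repeated in two independent laboratories until concordant, and values are averages of multiple measurements.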

[2] = substrate: CC(C)N(Cc1ccc(OC(F)(F)F)cc1)[C@@H]1COc2nc([N+](=O)[O-])cn2C1; assay: as §1; procedure, shortened: as §2
[3] = substrate: CC(N[C@@H]1COc2nc([N+](=O)[O-])cn2C1)c1ccc(OC(F)(F)F)cc1; assay: as §1; procedure, shortened: as §2
[4] = substrate: CCC(N[C@@H]1COc2nc([N+](=O)[O-])cn2C1)c1ccc(OC(F)(F)F)cc1; assay: as §1; procedure, shortened: as §2
[5] = substrate: CCCC(N[C@@H]1COc2nc([N+](=O)[O-])cn2C1)c1ccc(OC(F)(F)F)cc1; assay: as §1; procedure, shortened: as §2
[6] = substrate: CCCCC(N[C@@H]1COc2nc([N+](=O)[O-])cn2C1)c1ccc(OC(F)(F)F)cc1; assay: as §1; procedure, shortened: as §2
[7] = substrate: CCCN(Cc1ccc(OC(F)(F)F)cc1)[C@@H]1COc2nc([N+](=O)[O-])cn2C1; assay: as §1; procedure, shortened: as §2
[8] = substrate: CCNC(=O)N(Cc1ccc(OC(F)(F)F)cc1)[C@@H]1COc2nc([N+](=O)[O-])cn2C1; assay: as §1; procedure, shortened: as §2
[9] = substrate: CN(Cc1ccc(OC(F)(F)F)cc1)[C@@H]1COc2nc([N+](=O)[O-])cn2C1; assay: as §1; procedure, shortened: as §2
[10] = substrate: CN1CCN(c2cc(CN[C@@H]3COc4nc([N+](=O)[O-])cn4C3)ccc2OC(F)(F)F)CC1; assay: as §1; procedure, shortened: as §2
[11] = substrate: CN1CCN(c2cc(OC(F)(F)F)ccc2CN[C@@H]2COc3nc([N+](=O)[O-])cn3C2)CC1; assay: as §1; procedure, shortened: as §2
[12] = substrate: COC(=O)c1cc(CN[C@@H]2COc3nc([N+](=O)[O-])cn3C2)ccc1OC(F)(F)F; assay: as §1; procedure, shortened: as §2
[13] = substrate: COc1cc(CN[C@@H]2COc3nc([N+](=O)[O-])cn3C2)ccc1OC(F)(F)F; assay: as §1; procedure, shortened: as §2
[14] = substrate: COc1cc(CO[C@@H]2COc3nc([N+](=O)[O-])cn3C2)ccc1OC(F)(F)F; assay: as §1; procedure, shortened: as §2
[15] = substrate: COc1cc(OC(F)(F)F)ccc1CN[C@@H]1COc2nc([N+](=O)[O-])cn2C1; assay: as §1; procedure, shortened: as §2
[16] = substrate: NC(=O)C(N[C@@H]1COc2nc([N+](=O)[O-])cn2C1)c1ccc(OC(F)(F)F)cc1; assay: as §1; procedure, shortened: as §2
[17] = substrate: O=C(c1ccc(Cl)cc1)N(Cc1ccc(OC(F)(F)F)cc1)[C@@H]1COc2nc([N+](=O)[O-])cn2C1; assay: as §1; procedure, shortened: as §2
[18] = substrate: O=C(c1cccc(Cl)c1)N(Cc1ccc(OC(F)(F)F)cc1)[C@@H]1COc2nc([N+](=O)[O-])cn2C1; assay: as §1; procedure, shortened: as §2
[19] = substrate: O=C(c1ccccc1)N(Cc1ccc(OC(F)(F)F)cc1)[C@@H]1COc2nc([N+](=O)[O-])cn2C1; assay: as §1; procedure, shortened: as §2
[20] = substrate: O=C(c1ccccc1Cl)N(Cc1ccc(OC(F)(F)F)cc1)[C@@H]1COc2nc([N+](=O)[O-])cn2C1; assay: as §1; procedure, shortened: as §2
[21] = substrate: O=CN(Cc1ccc(OC(F)(F)F)cc1)[C@@H]1COc2nc([N+](=O)[O-])cn2C1; assay: as §1; procedure, shortened: as §2
[22] = substrate: O=[N+]([O-])c1cn2c(n1)OC[C@@H](NC(CCO)c1ccc(OC(F)(F)F)cc1)C2; assay: as §1; procedure, shortened: as §2
[23] = substrate: O=[N+]([O-])c1cn2c(n1)OC[C@@H](NC(CO)c1ccc(OC(F)(F)F)cc1)C2; assay: as §1; procedure, shortened: as §2
[24] = substrate: O=[N+]([O-])c1cn2c(n1)OC[C@@H](NC(c1ccc(OC(F)(F)F)cc1)c1ncc[nH]1)C2; assay: as §1; procedure, shortened: as §2
[25] = substrate: O=[N+]([O-])c1cn2c(n1)OC[C@@H](NC(c1ccc(OC(F)(F)F)cc1)c1ncco1)C2; assay: as §1; procedure, shortened: as §2
[26] = substrate: O=[N+]([O-])c1cn2c(n1)OC[C@@H](NCc1ccc(OC(F)(F)F)c(Cl)c1)C2; assay: as §1; procedure, shortened: as §2
[27] = substrate: O=[N+]([O-])c1cn2c(n1)OC[C@@H](NCc1ccc(OC(F)(F)F)c(F)c1)C2; assay: as §1; procedure, shortened: as §2
[28] = substrate: O=[N+]([O-])c1cn2c(n1)OC[C@@H](NCc1ccc(OC(F)(F)F)c(N3CCOCC3)c1)C2; assay: as §1; procedure, shortened: as §2
[29] = substrate: O=[N+]([O-])c1cn2c(n1)OC[C@@H](NCc1ccc(OC(F)(F)F)c(O)c1)C2; assay: as §1; procedure, shortened: as §2
[30] = substrate: O=[N+]([O-])c1cn2c(n1)OC[C@@H](NCc1ccc(OC(F)(F)F)c(Oc3ccccc3)c1)C2; assay: as §1; procedure, shortened: as §2
[31] = substrate: O=[N+]([O-])c1cn2c(n1)OC[C@@H](NCc1ccc(OC(F)(F)F)cc1)C2; assay: as §1; procedure, shortened: as §2
[32] = substrate: O=[N+]([O-])c1cn2c(n1)OC[C@@H](NCc1ccc(OC(F)(F)F)cc1Br)C2; assay: as §1; procedure, shortened: as §2
[33] = substrate: O=[N+]([O-])c1cn2c(n1)OC[C@@H](NCc1ccc(OC(F)(F)F)cc1Cl)C2; assay: as §1; procedure, shortened: as §2
[34] = substrate: O=[N+]([O-])c1cn2c(n1)OC[C@@H](NCc1ccc(OC(F)(F)F)cc1F)C2; assay: as §1; procedure, shortened: as §2
[35] = substrate: O=[N+]([O-])c1cn2c(n1)OC[C@@H](NCc1ccc(OC(F)(F)F)cc1N1CCCCC1)C2; assay: as §1; procedure, shortened: as §2
[36] = substrate: O=[N+]([O-])c1cn2c(n1)OC[C@@H](NCc1ccc(OC(F)(F)F)cc1N1CCOCC1)C2; assay: as §1; procedure, shortened: as §2
[37] = substrate: O=[N+]([O-])c1cn2c(n1)OC[C@@H](NCc1ccc(OC(F)(F)F)cc1O)C2; assay: as §1; procedure, shortened: as §2
[38] = substrate: O=[N+]([O-])c1cn2c(n1)OC[C@@H](NCc1ccc(OC(F)(F)F)cc1OC1CC1)C2; assay: as §1; procedure, shortened: as §2
[39] = substrate: O=[N+]([O-])c1cn2c(n1)OC[C@@H](NCc1ccc(OC(F)(F)F)cc1OCC1CC1)C2; assay: as §1; procedure, shortened: as §2
[40] = substrate: O=[N+]([O-])c1cn2c(n1)OC[C@@H](NCc1ccc(OC(F)(F)F)cc1OCc1ccccc1)C2; assay: as §1; procedure, shortened: as §2
[41] = substrate: O=[N+]([O-])c1cn2c(n1)OC[C@@H](NCc1ccc(OC(F)(F)F)cc1Oc1ccccc1)C2; assay: as §1; procedure, shortened: as §2
[42] = substrate: O=[N+]([O-])c1cn2c(n1)OC[C@@H](OCc1ccc(OC(F)(F)F)c(F)c1)C2; assay: as §1; procedure, shortened: as §2
[43] = substrate: O=[N+]([O-])c1cn2c(n1)OC[C@@H](OCc1ccc(OC(F)(F)F)c(O)c1)C2; assay: as §1; procedure, shortened: as §2
[44] = substrate: O=[N+]([O-])c1cn2c(n1)OC[C@@H](OCc1ccc(OC(F)(F)F)cc1)C2; assay: as §1; procedure, shortened: as §2

B1: Deazaflavin-dependent nitroreductase (Mycobacterium tuberculosis), P9WP15 (protein)
chain: MPKSPPRFLNSPLSDFFIKWMSRINTWMYRRNDGEGLGGTFQKIPVALLTTTGRKTGQPRVNPLYFLRDGGRVIVAASKGGAEKNPMWYLNLKANPKVQVQIKKEVLDLTARDATDEERAEYWPQLVTMYPSYQDYQSWTDRTIPIVVCEP
- kcat/Km [1]: 0.02
- kcat/Km [2]: 0.04
- kcat/Km [3]: 0.09
- kcat/Km [4]: 0.14
- kcat/Km [5]: 0.31
- kcat/Km [6]: 0.4
- kcat/Km [7]: 0.32
- kcat/Km [8]: 0
- kcat/Km [9]: 0.25
- kcat/Km [10]: 0.16
- kcat/Km [11]: 0.17
- kcat/Km [12]: 0.17
- kcat/Km [13]: 0.19
- kcat/Km [14]: 0.24
- kcat/Km [15]: 0.15
- kcat/Km [16]: 0.12
- kcat/Km [17]: 0.37
- kcat/Km [18]: 0.25
- kcat/Km [19]: 0.16
- kcat/Km [20]: 0.13
- kcat/Km [21]: 0.07
- kcat/Km [22]: 0.21
- kcat/Km [23]: 0.15
- kcat/Km [24]: 0.17
- kcat/Km [25]: 0.2
- kcat/Km [26]: 0.31
- kcat/Km [27]: 0.21
- kcat/Km [28]: 0.1
- kcat/Km [29]: 0.13
- kcat/Km [30]: 0.13
- kcat/Km [31]: 0.17
- kcat/Km [32]: 0.25
- kcat/Km [33]: 0.27
- kcat/Km [34]: 0.2
- kcat/Km [35]: 0.42
- kcat/Km [36]: 0.19
- kcat/Km [37]: 0.18
- kcat/Km [38]: 0.31
- kcat/Km [39]: 0.37
- kcat/Km [40]: 0.31
- kcat/Km [41]: 0.42
- kcat/Km [42]: 0.33
- kcat/Km [43]: 0.14
- kcat/Km [44]: 0.15
